Test results as given in PubChem BioAssay AID624259 (Broad Institute, 2012).
Several values for one entry are separate records, joined by “and”; a condition that tells them apart may be missing. Equal values may be shown once. Activity calls are given as the source filed them.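 Rule for the calls: active = luminescence drop whose fitted half-maximal dose is at or below twice the top valid tested dose; inconclusive = flat fit with 30 to 70% inhibition, or poor fit; inactive = the rest, including signal rises.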

How the values were obtained:
[1] = system: SK-MEL-5 TRPM1-promoter luciferase reporter, 24 h; assay: reducers of TRPM1 reporter luminescence – cell-based, SK-MEL-5, dry powder samples, set 3, MITF inhibitor project, dose response (AID 624259)
Method in brief: (§1)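 Test system: SK-MEL-5 melanoma line with stable TRPM1 promoter–luciferase reporter; dosing: compound in DMSO, 100 nL pinned per well; incubation: compound exposure 24 h, 37 °C; detection: luminescence after SteadyGlo luciferase reagent addition; read-out: reporter luminescence decrease, reflecting reduced MITF-driven TRPM1 expression; benchmarks: parthenolide as positive (inhibition) control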

[2] = as above; settings: SK-MEL-5 TRPM1-promoter luciferase reporter, 24 h; at 35 µM (top of the series)
Method in brief: as §1

| Structure (SMILES) | AC50 [1] | activity change, negative = inhibition [2] |
| --- | --- | --- |
| COc1cccc(C2=C(NC(=O)c3ccccc3)C(=O)c3ccccc3C2=O)c1 | 32 µM | – |
| COc1ccc(S(=O)(=O)N(C(C)=O)c2ccc(OC(C)=O)c3ccccc23)cc1[N+](=O)[O-] | 11.5 µM | – |
| CCN1c2ccccc2NC2N=C(OC)C(c3ccccc3)C21 (stereo not given) | 4.27 µM | – |
| C=CCNC1=C(N2CCSCC2)C(=O)c2ccccc2C1=O | 3.98 µM | – |
| CC(=O)NC1=C(c2ccc(Cl)cc2)C(=O)c2ccccc2C1=O | 8 µM | – |
| CCN1CCN(C2=C(NC(=O)c3ccccc3)C(=O)c3ccccc3C2=O)CC1 | 1.27 µM | – |
| CC(=O)NC1=C(c2cccc(Cl)c2)C(=O)c2ccccc2C1=O | 7.59 µM | – |
| COc1ccc(C2=C(NC(=O)c3ccc(OC)cc3-c3cccc(OC)c3)C(=O)c3ccccc3C2=O)cc1 | – | 25.2% (inactive) |
| O=C(NC1=C(c2ccccc2)C(=O)c2ccccc2C1=O)c1ccco1 | 9.91 µM | – |
| C=CCNC1=C(NCC=C)C(=O)c2ccccc2C1=O | – | -10.6% (inactive) |
| O=C1C(NS(=O)(=O)c2cccs2)=C(N2CCOCC2)C(=O)c2ccccc21 | 14.9 µM | – |
| CCN1CCN(C2=C(NS(=O)(=O)c3cccs3)C(=O)c3ccccc3C2=O)CC1 | 6.16 µM | – |
| COc1cccc(-c2cc(C(=O)NC3=C(Cl)C(=O)c4ccccc4C3=O)ccc2OC)c1 | 10.4 µM | – |
| COc1ccc(C(=O)NC2=C(c3ccc(OC(F)(F)F)cc3)C(=O)c3ccccc3C2=O)cc1 | – | -7.11% (inactive) |
| C=CCNC1=C(N2CCN(CC)CC2)C(=O)c2ccccc2C1=O | 11.3 µM | – |
| COc1ccc(C2=C(NC(=O)c3ccc4ccccc4c3)C(=O)c3ccccc3C2=O)cc1 | – | 24.2% (inactive) |
| Cc1nc2ccccc2n1/N=C/c1ccc([N+](=O)[O-])s1 | 3.29 µM | – |
| O=C(NC1=C(c2ccccc2)C(=O)c2ccccc2C1=O)c1ccc(Br)cc1 | 18.1 µM | – |
| C=CCNC1=C(NS(=O)(=O)c2ccc(Br)cc2)C(=O)c2ccccc2C1=O | 22.9 µM | – |
| NC1=C(c2ccccc2)C(=O)c2ccccc2C1=O | 14.5 µM | – |

| Structure (SMILES) | AC50 [1] | activity change, negative = inhibition [2] |
| --- | --- | --- |
| O=C(NC1=C(c2ccc(OC(F)(F)F)cc2)C(=O)c2ccccc2C1=O)c1ccco1 | 31.1 µM | – |
| COc1ccc(C2=C(NC(=O)c3cccc(Cl)c3)C(=O)c3ccccc3C2=O)cc1 | 33.5 µM | – |
| CN1CCN(C2=C(NS(=O)(=O)c3cccs3)C(=O)c3ccccc3C2=O)CC1 | 2.69 µM | – |
| O=C(NC1=C(c2ccc(OC(F)(F)F)cc2)C(=O)c2ccccc2C1=O)c1ccc(Br)cc1 | 35.1 µM | – |
| Cc1ccc(C(=O)NC2=C(c3ccccc3)C(=O)c3ccccc3C2=O)o1 | 9.24 µM | – |
| O=C(NC1=C(N2CCOCC2)C(=O)c2ccccc2C1=O)c1ccccc1 | 11.1 µM | – |
| COc1ccc(C2=C(NC(=O)c3ccc(Cl)cc3)C(=O)c3ccccc3C2=O)cc1 | 33.6 µM | – |
| CN1CCN(C2=C(NC(=O)c3ccccc3)C(=O)c3ccccc3C2=O)CC1 | 1.13 µM | – |
| CC(=O)NC1=C(c2ccc3c(c2)oc2ccccc23)C(=O)c2ccccc2C1=O | 5.89 µM | – |
| Cc1ccc(C(=O)NC2=C(c3ccc(OC(F)(F)F)cc3)C(=O)c3ccccc3C2=O)o1 | 27.5 µM | – |
| COc1ccc(C2=C(NC(=O)c3cccc(OC)c3)C(=O)c3ccccc3C2=O)cc1 | 17.5 µM | – |
| COc1ccc(C2=C(NC(C)=O)C(=O)c3ccccc3C2=O)cc1 | 6.89 µM | – |
| C=C1C(=O)OC2C1CC/C(C)=C\CCC1(C)OC21 (stereo not given) | 7.5 µM | – |
| C=CCNC1=C(NCCCN(CC)CC)C(=O)c2ccccc2C1=O | 5.77 µM | – |
| C=CCNC1=C(N2CCCCC2)C(=O)c2ccccc2C1=O | 0.722 µM | – |
| O=C1C(NS(=O)(=O)c2ccc(Br)cc2)=C(N2CCCCC2)C(=O)c2ccccc21 | 20.1 µM | – |
| O=C1C(Nc2ccccc2)=C(N2CCOCC2)C(=O)c2ccccc21 | 8.43 µM | – |
| C=CCNC1=C(N2CCN(C)CC2)C(=O)c2ccccc2C1=O | 7.93 µM | – |
| O=C(NC1=C(c2ccc(OC(F)(F)F)cc2)C(=O)c2ccccc2C1=O)c1ccccc1F | 34.7 µM | – |
| O=C(NC1=C(c2ccc(Oc3ccccc3)cc2)C(=O)c2ccccc2C1=O)c1ccccc1 | – | 17.5% (inactive) |

| Structure (SMILES) | AC50 [1] | activity change, negative = inhibition [2] |
| --- | --- | --- |
| COc1ccc(C(=O)NC2=C(c3ccc(OC)cc3)C(=O)c3ccccc3C2=O)cc1 | 11.9 µM | – |
| O=C1C(NS(=O)(=O)c2ccc(Br)cc2)=C(N2CCSCC2)C(=O)c2ccccc21 | 35.5 µM | – |
| O=C(CNc1cccc2ccccc12)N/N=C/c1ccc([N+](=O)[O-])o1 | 3.08 µM | – |
| O=C(NC1=C(c2ccccc2)C(=O)c2ccccc2C1=O)c1ccccc1 | 10.5 µM | – |
| COc1ccc(C2=C(NC(=O)c3ccccc3OC)C(=O)c3ccccc3C2=O)cc1 | – | 14.6% (inactive) |
| O=C1C(NS(=O)(=O)c2ccc(Br)cc2)=C(N2CCOCC2)C(=O)c2ccccc21 | 13.2 µM | – |
| O=C(NC1=C(N2CCSCC2)C(=O)c2ccccc2C1=O)c1ccccc1 | 5.8 µM | – |
| COc1ccc(C(=O)NC2=C(c3ccccc3)C(=O)c3ccccc3C2=O)cc1 | 14.7 µM | – |
| O=C(NC1=C(c2ccc(OC(F)(F)F)cc2)C(=O)c2ccccc2C1=O)c1ccccc1 | 31.3 µM | – |
| CC(=O)NC1=C(c2ccc(Oc3ccccc3)cc2)C(=O)c2ccccc2C1=O | 28.1 µM | – |
| C=CCNC1=C(NCCN(CC)CC)C(=O)c2ccccc2C1=O | 3.05 µM | – |
| CCN1CCN(C2=C(NS(=O)(=O)c3ccc(Br)cc3)C(=O)c3ccccc3C2=O)CC1 | 12.6 µM | – |
| C=CCNC1=C(NCCCN2CCOCC2)C(=O)c2ccccc2C1=O | 8.83 µM | – |
| O=C(NC1=C(Cl)C(=O)c2ccccc2C1=O)c1ccccc1 | 1.1 µM | – |
| COc1ccc(C2=C(NC(=O)c3ccccc3Cl)C(=O)c3ccccc3C2=O)cc1 | 11.8 µM | – |
| C=CCNC1=C(Cl)C(=O)c2ccccc2C1=O | 4.57 µM and 4.74 µM | – |
| CC1CCN(CC(CS(=O)(=O)c2ccc([N+](=O)[O-])cc2)N2CCC(C)CC2)CC1 (stereo not given) | 14.2 µM | – |
| CC(=O)NC1=C(c2ccccc2)C(=O)c2ccccc2C1=O | 8.08 µM | – |
| C=CCNC1=C(N2CCOCC2)C(=O)c2ccccc2C1=O | 3.46 µM | – |
| CN1CCN(C2=C(NS(=O)(=O)c3ccc(Br)cc3)C(=O)c3ccccc3C2=O)CC1 | 2.07 µM | – |
